Experimental findings from ChEMBL document CHEMBL1121898, “Potential antiestrogens. Synthesis and evaluation of mammary tumor inhibiting activity of 1,2-dialkyl-1,2-bis(3'-hydroxyphenyl)ethanes” (1981) are described below.

The source made the active and inactive calls.

For assay [1], the species on record is Rattus norvegicus. Nature of the assay: Percent change in DMBA-induced hormone-dependent mammary carcinoma tumor area at 9 mg after 28 days. It counts as functional. An outline of the steps: (§1)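 DMBA-induced, hormone-dependent mammary adenocarcinoma in SD rats. Rats bearing at least one tumor >140 mm² were placed in groups of ten. Compound was given sc as a single dose (mg/kg) daily Monday–Thursday and a double dose on Friday. Tumors were counted at the start and as new tumors; responses were scored as complete remission (not palpable), partial remission (≥50% reduction), no change or progression. Tumor area and body weight were recorded as % change.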

The species entered for assay [2] is Rattus norvegicus. Nature of the assay: Number of DMBA-induced hormone-dependent mammary carcinoma tumors in ovariectomised rats. It counts as functional. The method, boiled down: (§2)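 DMBA-induced, hormone-dependent mammary adenocarcinoma in SD rats, with ovariectomy as the treatment. Rats bearing at least one tumor >140 mm² were placed in groups of ten. Tumors were counted at the start and as new tumors. Responses were scored as complete remission, partial remission (≥50% size reduction), no change or progression, with % change in tumor area and body weight.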

The species named for assay [3] is Rattus norvegicus. Nature of the assay: Final number of DMBA-induced hormone-dependent mammary carcinoma tumors in rats at 4.5 mg. The format is functional. An outline of the steps:
(§3)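 Sprague-Dawley rats carrying DMBA-induced, hormone-dependent mammary adenocarcinoma, at least one tumor >140 mm², were placed in groups of ten. Compounds were given sc, with doses in mg/kg: a single daily dose Monday to Thursday and a double dose on Friday. Ovariectomy served as a comparator group. New tumors arising during the test were counted.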

The species entered for assay [4] is Rattus norvegicus. In words: Complete remission of DMBA-induced hormone-dependent mammary carcinoma tumors in ovariectomised rats. It counts as functional. The method, boiled down: (§4)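 Female SD rats bearing DMBA-induced, hormone-dependent mammary adenocarcinoma, with at least one tumor >140 mm², were grouped in tens. Dosing was sc per kg body weight: a single dose daily Monday–Thursday and a double dose Friday. Ovariectomy served as the comparison arm. Complete remission was defined as a tumor no longer palpable. Body weight and tumor area changes were also recorded.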

For assay [5], the species on record is Rattus norvegicus. In words: Partial remission of DMBA-induced hormone-dependent mammary carcinoma tumors in ovariectomised rats. It counts as functional. The method, boiled down:
as §2

The species named for assay [6] is Rattus norvegicus. Nature of the assay: Percent unchanged tumor size of DMBA-induced hormone-dependent mammary carcinoma tumors in rats at 2.25 mg. The format is functional.
For assay [7], the species on record is Rattus norvegicus. In words: Progression of DMBA-induced hormone-dependent mammary carcinoma tumors in rats at 2.25 mg. It counts as functional.
The species entered for assay [8] is Rattus norvegicus. Nature of the assay: Initial tumor number of DMBA-induced hormone-dependent mammary carcinoma in rats at 2.25 mg. The format is functional. An outline of the steps: as §1
The target in assay [9] is T1, Estrogen receptor (Mus musculus) (UniProt O08537+P19785). In words: Antiestrogenic activity in uterotrophic test in mice at 500 ug. It counts as functional. The method, boiled down:
(§5)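 Immature female NMRI mice, 20 days old (14.5 ± 1.2 g), randomly grouped 10 per group. Each received a daily sc injection for 3 days of 0.1 mL olive oil solution containing test compound, together with estrone to stimulate uterine growth. Uteri were removed 24 h after the last injection and weighed. Results are reported as % inhibition of the estrone-stimulated uterine weight gain, mean ± SD.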

Assay [10] has as its target T1, Estrogen receptor (Mus musculus). Nature of the assay: Antiestrogenic activity in uterotrophic test in mice at 5 ug. The format is functional. The method, boiled down: as §5
The target is the same in assay [11]. In words: Antiestrogenic activity in uterotrophic test in mice at 50 ug. The format is functional. The method, boiled down:
as §5

Assay [12] shares this target. Nature of the assay: Estrogenic activity in uterotrophic test in mice at 300 ug. The format is functional. The method, boiled down:
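Immature (20-day-old) female NMRI mice, 14.5 ± 1.2 g, randomized into groups of 10. Given the test compound sc daily for 3 days in 0.1 mL olive oil. Uteri removed 24 h after the last injection; uterine weight taken as the read-out, means ± SD. Dose in μg.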

For assay [13], the species on record is Rattus norvegicus. Nature of the assay: Percent change in body weight DMBA-induced hormone-dependent mammary carcinoma tumors in ovariectomised rats after 7 days. It counts as functional. The method, boiled down: as §2
Assay [14] deals with T1, Estrogen receptor (Mus musculus). In words: Inhibitory activity in mouse uterine weight test at 0.1 ug. The format is functional. An outline of the steps:
(§6)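 Antiuterotrophic (Dorfman) assay in immature 20-day-old female NMRI mice, groups of 10. Uterine growth was stimulated with estrone (0.1 μg) and the test compound was given alongside it, sc daily for 3 days in 0.1 mL olive oil. Uteri were taken 24 h after the last dose. Uterine weight is reported as means ± SD and inhibition as % of the estrone-stimulated response.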

Assay [15] shares this target. Nature of the assay: Inhibitory activity in mouse uterine weight test at 5 ug. The format is functional. An outline of the steps: as §6
Assay [16] has the same target. In words: Inhibitory activity in mouse uterine weight test at 500 ug. The format is functional. An outline of the steps: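 Immature female NMRI mice, 20 days old (14.5 ± 1.2 g), in random groups of 10. They received sc injections daily for 3 days of 0.1 mL olive oil containing test compound, with estrone 0.1 μg given to stimulate uterine growth. Uteri were removed 24 h after the last injection and weighed (mean ± SD). Result is percent inhibition of the estrone-stimulated uterine weight gain.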

The species entered for assay [17] is Rattus norvegicus. Nature of the assay: Percent change in DMBA-induced hormone-dependent mammary carcinoma tumor area at 2 mg after 28 days. It counts as functional. An outline of the steps: as §1
Assay [18] is filed under the species Rattus norvegicus. In words: Percent unchanged tumor size of DMBA-induced hormone-dependent mammary carcinoma tumors in rats at 4 mg. The format is functional.
For assay [19], the species on record is Rattus norvegicus. In words: Progression of DMBA-induced hormone-dependent mammary carcinoma tumors in rats at 2 mg. It counts as functional.
For assay [20], the species on record is Rattus norvegicus. In words: Complete remission of DMBA-induced hormone-dependent mammary carcinoma tumors in rats at 2 mg. It counts as functional. The method, boiled down: as §4
Assay [21] is filed under the species Rattus norvegicus. Nature of the assay: Initial tumor number of DMBA-induced hormone-dependent mammary carcinoma in rats at 2 mg. It counts as functional. The method, boiled down:
as §1

Assay [22] is filed under the species Mus musculus. In words: Vaginal cornification test in mice at 2.5 ug; predominant cellular component leucocytes (diestrus). The format is functional, organism-based.
The species named for assay [23] is Mus musculus. Nature of the assay: Predominant components of vaginal smear at a compound concentration of 500 ug was determined using vaginal cornification test; leucocytes (</= 50%), nucleated and cornified, nucleated cellscharacteristic of antiestrogens. The format is functional, organism-based.
Assay [24] concerns the target T1, Estrogen receptor (Mus musculus). In words: Antiestrogenic activity in uterotrophic test in mice at 25 ug (experiment 2). It counts as functional. An outline of the steps: as §5
Assay [25] shares this target. In words: Antiestrogenic activity in uterotrophic test in mice at 5 ug (experiment 1). It counts as functional. An outline of the steps:
as §5

Assay [26] shares this target. In words: Antiestrogenic activity in uterotrophic test in mice at 0 ug (experiment 1). The format is functional. The method, boiled down: as §5
The target is the same in assay [27]. In words: Antiestrogenic activity in uterotrophic test in mice at 50 ug (experiment 2). The format is functional. An outline of the steps:
as §5

For assay [28] the target is unchanged. Nature of the assay: Estrogenic activity in uterotrophic test in mice at 24 ug (experiment 2). It counts as functional. The method, boiled down: (§7)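 Uterine growth stimulation in immature female NMRI mice, 20 days old (14.5 ± 1.2 g), 10 per group. Test compound in 0.1 mL olive oil was given sc daily for 3 days. Uteri were excised 24 h after the final injection and weighed. Effect is reported as mean ± SD.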

For assay [29] the target is unchanged. In words: Estrogenic activity in uterotrophic test in mice at 0 ug (experiment 1). The format is functional. The method, boiled down: as §7
The species entered for assay [30] is Rattus norvegicus. Nature of the assay: Percent change in body weight DMBA-induced hormone-dependent mammary carcinoma tumors in rats at 2 mg for 7 days. It counts as functional. The method, boiled down:
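Sprague-Dawley rats with DMBA-induced, hormone-dependent mammary adenocarcinoma; animals with at least one tumor over 140 mm² were grouped in tens. Dosed subcutaneously in mg/kg body weight: a single daily dose Monday to Thursday, doubled on Friday. Percent change in body weight was recorded over the test alongside tumor area and remission counts, with untreated controls.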

Assay [31] has as its target T1, Estrogen receptor (Mus musculus). In words: Inhibitory activity in mouse uterine weight test at 25 ug (experiment 2). The format is functional. An outline of the steps: as §6
For assay [32] the target is unchanged. Nature of the assay: Inhibitory activity in mouse uterine weight test at 50 ug (experiment 2). The format is functional. An outline of the steps:
as §6

The species entered for assay [33] is Rattus norvegicus. Nature of the assay: Final number of DMBA-induced hormone-dependent mammary carcinoma tumors in rats at 1 mg. It counts as functional. An outline of the steps: as §3
Assay [34] has as its target T1, Estrogen receptor (Mus musculus). Nature of the assay: Antiestrogenic activity in uterotrophic test in mice at 2.5 ug (experiment 1).

The inhibition is the change of the read-out against control, counted positive when it falls. High values mean a strong effect, low ones a weak effect. Broadly, the % inhibition is the change of the read-out against control, counted positive when it falls. A low value points to a response near the control.

T1 sequence (O08537 whole entry, looked up): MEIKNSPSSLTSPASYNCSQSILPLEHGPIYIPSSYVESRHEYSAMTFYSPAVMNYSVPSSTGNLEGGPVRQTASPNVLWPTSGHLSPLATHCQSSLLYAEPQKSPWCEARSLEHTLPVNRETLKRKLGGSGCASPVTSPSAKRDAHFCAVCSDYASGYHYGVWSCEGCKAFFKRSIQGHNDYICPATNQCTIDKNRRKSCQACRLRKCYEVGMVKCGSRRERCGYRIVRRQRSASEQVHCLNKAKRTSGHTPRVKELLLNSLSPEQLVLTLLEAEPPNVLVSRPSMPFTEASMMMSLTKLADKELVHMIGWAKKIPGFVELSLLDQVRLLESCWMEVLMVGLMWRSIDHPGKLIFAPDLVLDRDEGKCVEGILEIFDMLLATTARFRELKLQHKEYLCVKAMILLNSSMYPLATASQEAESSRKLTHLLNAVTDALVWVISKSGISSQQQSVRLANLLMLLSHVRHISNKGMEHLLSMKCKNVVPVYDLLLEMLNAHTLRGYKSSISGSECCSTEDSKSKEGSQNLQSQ
T1 sequence (P19785 whole entry, looked up): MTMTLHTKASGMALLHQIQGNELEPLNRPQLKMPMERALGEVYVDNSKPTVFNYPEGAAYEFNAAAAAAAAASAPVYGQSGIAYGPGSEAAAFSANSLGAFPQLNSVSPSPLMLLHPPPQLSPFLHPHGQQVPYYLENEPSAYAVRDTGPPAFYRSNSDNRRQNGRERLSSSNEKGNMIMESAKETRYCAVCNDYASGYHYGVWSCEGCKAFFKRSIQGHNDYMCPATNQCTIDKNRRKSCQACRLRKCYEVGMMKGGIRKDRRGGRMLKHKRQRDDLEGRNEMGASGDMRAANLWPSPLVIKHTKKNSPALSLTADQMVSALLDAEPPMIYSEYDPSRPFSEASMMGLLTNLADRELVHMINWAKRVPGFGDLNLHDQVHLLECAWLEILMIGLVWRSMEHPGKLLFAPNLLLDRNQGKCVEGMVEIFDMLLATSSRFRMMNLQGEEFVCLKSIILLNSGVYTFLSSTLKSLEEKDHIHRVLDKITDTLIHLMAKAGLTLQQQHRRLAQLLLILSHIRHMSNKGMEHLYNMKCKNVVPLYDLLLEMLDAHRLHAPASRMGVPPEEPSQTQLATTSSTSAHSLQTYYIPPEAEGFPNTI

`CCCC(c1cccc(O)c1)C(CCC)c1cccc(O)c1` (centres undefined): the results for the Change in [1] and in [13] were -24% and 3.6%, respectively. The figures for the No. of tumors in [2], in assay [3] and in assay [8] were 2, 6 and 22, respectively. Besides, the Tumors was 90% in [4], 10% in assay [5], 13% in [6] and 54% in [7]. Moreover, the Effect in assay [9] was determined as 23.9; in assay [10], 30.4; in assay [11], 25.9; in assay [12], 28.4. Moreover, the inhibition in assay [14] came to 5%; in [15] it was 26%; in assay [16], 50%.
Turning to `CCC(c1cccc(O)c1)C(CC)c1cccc(O)c1` (stereo in doubt; 20), the Change was 11% in assay [17] and -1.5% in [30]. Besides, the Tumors in [18] is given as 19%; in assay [19], 21%; in assay [20] it was 19%. The values for the No. of tumors in assay [21] and in [33] were 30 and 37, respectively. The result in [22] was inactive. The Activity result in [23] was “Weak activity”. Also, the Effect in assay [24] turned out to be 28.1; in assay [25], 23.5; in [26], 12.5; in [27], 28.3; in assay [28], 18.5; in assay [29] it was 10.7. In addition, the inhibition in assay [31] came to 48%; in assay [32], 47%. This molecule also registered a % inhibition in assay [34] of 27%.
